Measurements of several laboratories.
Lines come from different studies, so protocols differ.
SRC: Proto-oncogene tyrosine-protein kinase Src (SRC, Homo sapiens, UniProt P12931)
SRC T341M: Proto-oncogene tyrosine-protein kinase Src (SRC, Homo sapiens, UniProt P12931, T341M)

Compound	target	read-out	action	technique	concentration	endpoint	value
O=C1Nc2ccc(Cl)cc2C1=Cc1cc(Cl)c(O)c(Cl)c1	SRC	cell-free assay			0.5 µM	remaining signal	96.2%
CCCCN(CCCC)C(=O)CN1C[C@H](c2cc(OC)c3c(c2)OCO3)[C@@H](C(=O)O)[C@@H]1CC(C)(C)CCC	SRC	cell-free assay		competition with immobilised ligand	1 µM	remaining binding	100%
CNc1cccc2cc(C(=O)Nc3ccc(C(=O)O)cc3)c(=O)[nH]c12	SRC	enzyme activity	inhibitor		10 µM	inhibition	5%
Cc1ccc(Nc2nccc(N(C)c3ccc4c(C)n(C)nc4c3)n2)cc1S(N)(=O)=O	SRC	enzyme activity	inhibitor		10 µM	inhibition	89%
O=C1c2ccccc2-c2n[nH]c3cccc1c23	SRC	enzyme activity	inhibitor		0.5 µM	activity vs control	97.6%
O=C(CSc1nc2nccnc2c(=O)n1CCc1ccccc1)Nc1nccs1	SRC	enzyme activity	inhibitor		10 µM	inhibition	7%
CC(C)n1cnc2c(Nc3cccc(Cl)c3)nc(NCCO)nc21	SRC	cell-free assay			0.5 µM	remaining signal	68.9%
Cc1cc(NC(=O)c2cccc3cc(-c4cccc5[nH]nc(N)c45)ccc23)ccc1F	SRC T341M	enzyme activity	inhibitor		0.1 µM	activity vs control	90%
c1ccc(CNc2nc(N3CCOc4ccccc43)nc3c2CCCC3)cc1	SRC	target engagement in cells	inhibitor	chemoproteomics	20 mM	inhibition	-13.5%
CCCS(=O)(=O)Nc1ccc(F)c(C(=O)c2c[nH]c3ncc(-c4ccc(Cl)cc4)cc23)c1F	SRC	enzyme activity	inhibitor		1 µM	inhibition	< 20%
CO[C@H]1CC[C@H](CNc2ccc(S(=O)(=O)NC(=O)c3ccc(N4CCN(CC5=C(c6ccc(Cl)cc6)CC(C)(C)CC5)CC4)cc3Oc3cnc4[nH]ccc4c3)cc2[N+](=O)[O-])CC1	SRC	cell-free assay		competition with immobilised ligand	1 µM	remaining binding	78%
N#CCCc1ccc2c(c1)-c1[nH]c3ccc([N+](=O)[O-])cc3c1CC(=O)N2	SRC	cell-free assay			0.5 µM	remaining signal	30.8%
O=C(NS(=O)(=O)c1ccc(NCC2CCOCC2)c([N+](=O)[O-])c1)c1ccc(N2CCN(Cc3ccc(C(F)(F)F)cc3-c3ccc(Cl)cc3)CC2)cc1Oc1cnc2[nH]ccc2c1	SRC	cell-free assay		competition with immobilised ligand	1 µM	remaining binding	76%
CN(C)C1CCN(CC#Cc2nn(C3CCCC3)c3nc(NCc4ccccc4)ncc23)C1 (stereo not shown)	SRC	enzyme activity	inhibitor	FRET	1 µM	inhibition	12%
COc1cc2ncnc(N3CCN(C(=O)Nc4ccc(Oc5ccccc5)cc4)CC3)c2cc1OC	SRC	cell-free assay			0.5 µM	remaining signal	102%
c1nc2c(Nc3ccc4c(c3)OCCO4)nc(Nc3ccc4c(c3)OCCO4)nc2[nH]1	SRC	binding		competition with immobilised ligand	10 µM	binding vs control	1.8%
Cc1ccc(C(=O)NCc2ccsc2)cc1C#Cc1cn(C(C)C)c2ncnc(N)c12	SRC T341M	enzyme activity	inhibitor		1 µM	activity vs control	79%
FC(F)(F)Oc1cccc(-c2cnc3ccc(-c4ccncc4)nn23)c1	SRC	enzyme activity	inhibitor	radiometric	5 µM	activity vs control	45%
O=C1CCc2cc(Nc3cc(OC4CCOCC4)c([N+](=O)[O-])cc3Cl)ccc2N1	SRC	cell-free assay		competition with immobilised ligand	1 µM	remaining binding	100%
CCOc1cc(-c2nncn2C)ccc1Nc1ncc2cc(C)nc(NCC(C)(C)C)c2n1	SRC	enzyme activity	inhibitor	FRET	1 µM	inhibition	< 15%
C[C@@H]1CN(c2cc(-c3nn(C)c4ccc(OC5(C)CC5)cc34)ncn2)C[C@H](C)O1	SRC	cell-free assay		competition with immobilised ligand	1 µM	remaining binding	100%
CCC(=O)Nc1ccc2ncnc(Nc3cccc(Br)c3)c2c1	SRC	cell-free assay	inhibitor		0.5 µM	remaining signal	93.6%
CCC(=O)N[C@@H]1CC[C@H](C(=O)N(C)c2ccc(-c3nc4ccccc4o3)cc2)C1	SRC	cell-free assay		competition with immobilised ligand	1 µM	remaining binding	100%
COc1cc2nccc(Oc3ccc(NC(=O)c4c5n(n(-c6ccc(F)cc6)c4=O)CCCC5)cc3)c2cc1OC	SRC	enzyme activity	inhibitor		0.1 µM	inhibition	49%
CO[C@@H](C)c1c(Nc2ccc([C@@H](N(C)C(=O)C3CCS(=O)(=O)CC3)C(F)(F)F)cc2)cnc2cc(Cl)nn12	SRC	cell-free assay		competition with immobilised ligand	1 µM	remaining binding	98%
COc1cc2ncnc(Nc3ccc(Oc4ccccc4)c(C)c3C)c2cc1OC	SRC	enzyme activity	inhibitor		1 µM	inhibition	78%
O=C(NCc1ncc(C(F)(F)F)cc1Cl)c1ccc2c(c1)C1(CCS(=O)(=O)CC1)[C@H](C1CC1)N2S(=O)(=O)c1ccc(F)cc1	SRC	cell-free assay		competition with immobilised ligand	1 µM	remaining binding	98%
Cc1ccc(NC(=O)c2ccc(C)c(C(F)(F)F)c2)cc1C#Cc1nn(C2CCC(O)CC2)c2ncnc(N)c12 (stereo not shown)	SRC	cell-free assay			10 µM	remaining signal	0%
